Assay results taken from article PMC3038628 (Journal of molecular biology, 2010).
Where a chain is given by its changes, count along the chain named. Numbers in names are those of the source.

B1: M264D: α-TTP mutant; surface methionine replaced with aspartate in a region predicted distant from the membrane plane (protein, UniProt P49638 1-278, looked up, variant M264D)
Alpha-tocopherol transfer …: MAEARSQPSAGPQLNALPDHSPLLQPGLAALRRRAREAGVPLAPLPLTDSFLLRFLRARDFDLDLAWRLLKNYYKWRAECPEISADLHPRSIIGLLKAGYHGVLRSRDPTGSKVLIYRIAHWDPKVFTAYDVFRVSLITSELIVQEVETQRNGIKAIFDLEGWQFSHAFQITPSVAKKIAAVLTDSFPLKVRGIHLINEPVIFHAVFSMIKPFLTEKIKERIHMHGNNYKQSLLQHFPDILPLEYGGEEFSMEDICQEWTNFIDKSEDYLSSISESIQ
B2: F165D/M209D: α-TTP double mutant (protein, UniProt P49638 1-278, looked up, variant F165D M209D)
Alpha-tocopherol transfer …: B1 Alpha-tocopherol transfer … with F165D, M209D, D264M
B3: M209A: α-TTP mutant, Met209 to Ala (protein, UniProt P49638 1-278, looked up, variant M209A)
Alpha-tocopherol transfer …: B1 Alpha-tocopherol transfer … with M209A, D264M
B4: R192H: naturally-occurring α-TTP mutant associated with heritable mild vitamin E deficiency in humans (protein, UniProt P49638 1-278, looked up, variant R192H)
Alpha-tocopherol transfer …: B1 Alpha-tocopherol transfer … with R192H, D264M
B5: K211A: α-TTP mutant, surface Lys211 (helix A10) to Ala (protein, UniProt P49638 1-278, looked up, variant K211A)
Alpha-tocopherol transfer …: B1 Alpha-tocopherol transfer … with K211A, D264M
B6: I202D: α-TTP mutant, Ile202 to Asp (helix A10) (protein, UniProt P49638 1-278, looked up, variant I202D)
Alpha-tocopherol transfer …: B1 Alpha-tocopherol transfer … with I202D, D264M

How the values were obtained:
[1] = FRET assay of NBD-Toc transfer from α-TTP variants to SUVs; type: biochemical; settings: for Rate of NBD-Toc transfer to SUV, Rate: PC vesicles, 0.225 μM NBD-Toc, 2 μM α-TTP, 100 μM vesicles, room temperature; for Rate of NBD-Toc transfer to SUV, Rate^mut/Rate^wt: relative to wild type; for Reduction of rate of transfer to SUVs: reduction relative to wild type
In short: (§1)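 Each protein (4 μM) was preloaded with 0.45 μM NBD-Toc for 15 min in SET buffer (pH 7.4). It was then stopped-flow mixed at room temperature with 200 μM acceptor vesicles of 97% liver PC and 3% TRITC-PE (finals 0.225 μM, 2 μM, 100 μM). Vesicles were sonicated SUVs (~60 nm) or extruded LUVs (150 nm). NBD quench was normalised to initial fluorescence and fitted single-exponentially.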

[2] = FRET assay of NBD-Toc transfer from α-TTP variants to LUVs; type: biochemical; settings: for Rate of NBD-Toc transfer to LUV, Rate: PC vesicles, 0.225 μM NBD-Toc, 2 μM α-TTP, 100 μM vesicles, room temperature; for Rate of NBD-Toc transfer to LUV, Rate^mut/Rate^wt: relative to wild type
In short: as §1

[3] = Dual polarization interferometry of protein adsorption to immobilized bilayer; type: binding; settings: for Ads^mut/Ads^wt (0.50 μM injection): 0.50 μM protein injection; for Ads^mut/Ads^wt (1.0 μM injection): 1.0 μM protein injection; for Fold change in affinity: relative to wild type; for Adsorption/binding to immobilized bilayers by DPI, % of wild type: injection concentration not stated
In short: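 Recombinant α-TTP (E. coli BL21(DE3), glutathione affinity, thrombin-cleaved) was dialysed 1 h at 4 °C into pH 7.4 phosphate/137 mM NaCl buffer. It was injected at 25 μl/min for 8 min over a 90:10 DOPC:DOPS bilayer on a silicon oxynitride chip at 20 °C. Adsorbed mass was measured at 0.5 and 1.0 μM in quadruplicate, two channels each. Kd came from fitting Bmax against concentration.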

Molecule | Rate of NBD-Toc transfer to SUV, Rate [1] [s⁻¹] | Rate of NBD-Toc transfer to SUV, Rate^mut/Rate^wt [1] [%] | Reduction of transfer rate with LUVs versus SUVs ([2]; LUVs compared with SUVs) [fold] | Rate of NBD-Toc transfer to LUV, Rate [2] [s⁻¹] | Rate of NBD-Toc transfer to LUV, Rate^mut/Rate^wt [2] [%] | Ads^mut/Ads^wt (0.50 μM injection) [3] | Ads^mut/Ads^wt (1.0 μM injection) [3] | Fold change in affinity [3] | Reduction of rate of transfer to SUVs [1] [%] | Reduction of rate of ligand deposition in LUVs ([2]; reduction relative to wild type) [%] | Effect on rate of NBD-Toc transfer to SUVs (in words) ([1]; compared with wild type or single mutants) | Adsorption/binding to immobilized bilayers by DPI, % of wild type [3] | Binding to immobilized bilayers, % of WT ([3]; printed "for LUVs") [%] | Binding to immobilized bilayers, % of WT ([3]; printed "for SUVs") [%]
WT: human α-tocopherol transfer protein, wild type, expressed in E. coli as GST fusion and cleaved | 0.127 ± 0.012 | 100 | 8 | 0.016 ± 0.002 | 100 | 1 | 1 | 0 | – | – | – | – | – | –
B1 | 0.116 ± 0.013 | 91 | – | 0.008 ± 0.001 | 50 | 0.66 | 0.81 | – | 9 | 50 | – | – | – | –
B2 | 0.034 ± 0.003 | 27 | – | 0.010 ± 0.001 | 62 | 0.01 | 0.18 | – | – | – | – | – | – | –
B3 | 0.140 ± 0.012 | 110 | – | 0.025 ± 0.005 | 156 | 1.01 | 1.12 | – | – | – | essentially no effect | – | – | –
B4 | 0.106 ± 0.008 | 83 | – | 0.012 ± 0.003 | 75 | 1.58 | 1.50 | – | – | – | – | ~ 150% | 150 | 158
B5 | 0.105 ± 0.008 | 83 | – | 0.011 ± 0.001 | 69 | 1.23 | 0.95 | – | – | – | – | 123% | – | –
B6 | 0.028 ± 0.002 | 22 | – | 0.005 ± 0.002 | 31 | 0.29 | 0.27 | 5 | 78 | – | – | – | – | –
